According to article PMC10060059 (Thrombosis and Haemostasis, 2023):
Read-outs that look alike come from different tables or passages of the source. Marks after values point to notes of the source that are not given here.

Assays:
[1] = Rivaroxaban/apixaban plasma concentrations; type: in vivo, human; conditions: for Effect of creatinine clearance on Cmax, multivariate analysis / Effect of creatinine clearance on Cmax, univariate analysis / Effect of creatinine clearance on Cmin, multivariate analysis / Effect of creatinine clearance on Cmin, univariate analysis: per decrease of 10 mL/min
[2] = test system: thrombin generation; assay: Thrombin generation on ST-Genesia; type: biochemical, human
[3] = Six-month clinical follow-up; type: in vivo, human; conditions: 6-month follow-up
Method in brief: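 Bleedings (site, severity), thromboembolic events (site) and deaths were recorded. Two geriatricians blinded to PK/PD data classed bleeds as major or nonmajor clinically relevant, and minor bleeds were not systematically recorded. Rates were given per DOAC group.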

[4] = cited from earlier work
[5] = CYP3A4/5 modulator in addition to amiodarone
[6] = P-gp modulator in addition to amiodarone
[7] = full dose: rivaroxaban 20 mg o.d., apixaban 5.0 mg b.i.d.
[8] = reduced dose: rivaroxaban 15 mg o.d., apixaban 2.5 mg b.i.d.
[9] = rivaroxaban 15 mg o.d., apixaban 2.5 mg b.i.d.
[10] = STG-ThromboScreen without thrombomodulin
[11] = for halved concentrations, STG-ThromboScreen without thrombomodulin
[12] = per decrease of 10 mL/min, STG-ThromboScreen without thrombomodulin
[13] = 2.5 mg b.i.d. vs. 5 mg b.i.d., listed as apixaban

O=C(NC[C@H]1CN(c2ccc(N3CCOCC3=O)cc2)C(=O)O1)c1ccc(Cl)s1 [Rivaroxaban, rivaroxaban]
Effect of dose regimen on Cmax, multivariate analysis ([1]; 15 mg o.d. vs. 20 mg o.d.): 29.4% ^a [−14.2; 95.2]
Effect of dose regimen on Cmax, univariate analysis ([1]; 15 mg o.d. vs. 20 mg o.d.): +20.3% ^a [−16.7; +73.5]
Effect of dose regimen on Cmin, multivariate analysis ([1]; 15 mg o.d. vs. 20 mg o.d.): −3.2% ^a [−35.1; 44.6]
Effect of dose regimen on Cmin, univariate analysis ([1]; 15 mg o.d. vs. 20 mg o.d.): −3.8% ^a [−35.1; +42.6]
Effect of dose regimen on Cmax, univariate analysis ([1]; 15 mg o.d. vs. 20 mg o.d., listed as rivaroxaban): +20.3%
Effect of CYP3A4/5 modulator on Cmax, multivariate analysis [1, 5]: +10.6% [−23.1; 58.9]
Effect of CYP3A4/5 modulator on Cmax, univariate analysis [1, 5]: +9.5% [−21.0; 51.6]
Effect of CYP3A4/5 modulator on Cmin, multivariate analysis [1, 5]: +43.1% [5.3; 94.3]
Effect of CYP3A4/5 modulator on Cmin, univariate analysis [1, 5]: +31.1% [−24.7; 72.2]
Effect of P-gp inhibitor on Cmax, multivariate analysis [1, 6]: −6.31% [−35.8; 36.6]
Effect of P-gp inhibitor on Cmax, univariate analysis [1, 6]: −9.95% [−35.3; 25.4]
Effect of P-gp inhibitor on Cmin, multivariate analysis [1, 6]: −8.7% [−34.2; 26.8]
Effect of P-gp inhibitor on Cmin, univariate analysis [1, 6]: −15.9% [−37.6; 13.5]
Effect of amiodarone on Cmax, multivariate analysis ([1]; amiodarone intake): −26.1% ^b [−75.8; 125.5]
Effect of amiodarone on Cmax, univariate analysis ([1]; amiodarone intake): +4.73% [−31.5; 60.2]
Effect of amiodarone on Cmin, multivariate analysis ([1]; amiodarone intake): 99.8% ^c [10.3; 262.0]
Effect of amiodarone on Cmin, univariate analysis ([1]; amiodarone intake): +47.8% [−2.8; 109.4]
Effect of amiodarone on Cmin, univariate analysis ([1]; amiodarone intake, listed as rivaroxaban): +47.8%
Effect of female gender on Cmax, multivariate analysis ([1]; female gender): +11.8% [−20.8; 57.9]
Effect of female gender on Cmax, univariate analysis ([1]; female gender): +12.2% [−17.7; 53.0]
Effect of female gender on Cmin, multivariate analysis ([1]; female gender): −10.1% [−35.2; 22.3]
Effect of female gender on Cmin, univariate analysis ([1]; female gender): −14.2% [−36.0; 15.1]
inter-individual variability of Cmax (coefficient of variation) [1, 7]: 47%
inter-individual variability of Cmin (coefficient of variation) [1, 7]: 37%
Effect of creatinine clearance on Cmax, multivariate analysis [1]: +3.4% ^b [−7.6; 15.6]
Effect of creatinine clearance on Cmax, univariate analysis [1]: +1.89% ^b [−8.2; 13.1]
Effect of creatinine clearance on Cmin, multivariate analysis [1]: +5.0% ^b [−4.9; 16.0]
Effect of creatinine clearance on Cmin, univariate analysis [1]: +8.1% ^b [−3.9; 15.8]
Effect of creatinine clearance on Cmin, univariate analysis ([1]; listed as rivaroxaban): +8.1%
Effect of ABCB1 3435C > T on Cmax, multivariate analysis ([1]; per mutated allele): +18.3% ^d [−10.9; 39.8]
Effect of ABCB1 3435C > T on Cmax, univariate analysis ([1]; per mutated allele): +18.3% ^d [−5.3; 36.6]
Effect of ABCB1 3435C > T on Cmin, multivariate analysis ([1]; per mutated allele): +10.4% ^d [−14.9; 30.1]
Effect of ABCB1 3435C > T on Cmin, univariate analysis ([1]; per mutated allele): +16.9% ^d [−6.6; 31.0]
Effect of ABCB1 3435C > T on Cmin, univariate analysis ([1]; per mutated allele, listed as rivaroxaban): +16.9%
inter-individual variability of Cmax (coefficient of variation) [1, 8]: 49%
inter-individual variability of Cmin (coefficient of variation) [1, 8]: 75%
median Cmax ([1]; rivaroxaban 15 mg o.d., T1-T4, NVAF in-patients ≥80 years): 251 ng/mL
patients above the 95th percentile of SmPC values at Tmin [1, 9]: 3.1%
patients below the 5th percentile of SmPC values at Tmin [1, 9]: 21.5%
Effect of amiodarone on peak height at Tmin, multivariate [2, 10]: −44.6%** [−75.1; 23.2]
Effect of amiodarone on peak height at Tmin, univariate [2, 10]: −52.2%
Effect of heart failure on peak height at Tmax, multivariate [2, 10]: −22.3% [−45.0; 9.8]
Effect of heart failure on peak height at Tmax, univariate [2, 10]: −36.6%
Effect of heart failure on peak height at Tmin, multivariate [2, 10]: −12.7% [−37.7; 22.4]
Effect of heart failure on peak height at Tmin, univariate [2, 10]: −31.4% [−52.2; −1.7]
Effect of plasma concentrations on peak height at Tmax, multivariate [2, 11]: –5.0% ^a [−27.9; 25.2]
Effect of plasma concentrations on peak height at Tmax, univariate [2, 11]: +23.9% ^a [−11.4; 73.2]
Effect of plasma concentrations on peak height at Tmin, multivariate [2, 11]: +21.0% ^a [−4.0; 52.4]
Effect of plasma concentrations on peak height at Tmin, univariate [2, 11]: +38.7% ^a [12.4;71.1]
Effect of creatinine clearance on peak height at Tmax, multivariate [2, 12]: −16.4% ^b [−26.3; −5.0]
Effect of creatinine clearance on peak height at Tmin, multivariate [2, 12]: −6.76% ^b [−15.5; 2.8]
Effect of creatinine clearance on peak height at Tmin, univariate [2, 12]: −6.1% ^b [−16.2; 5.2 ]
death rate [3]: 17.3%
thromboembolic event rate [3]: 1.0%
inter-individual variability of Cmax and Cmin ([4]; Mueck et al's data): around 30%

COc1ccc(-n2nc(C(N)=O)c3c2C(=O)N(c2ccc(N4CCCCC4=O)cc2)CC3)cc1 [Apixaban, apixaban]
Effect of dose regimen on Cmax, multivariate analysis ([1]; 2.5 mg b.i.d. vs. 5 mg b.i.d.): +64.8% ^e [16.6; 132.9]
Effect of dose regimen on Cmax, univariate analysis ([1]; 2.5 mg b.i.d. vs. 5 mg b.i.d.): +44.9% ^e [7.14; 96.1]
Effect of dose regimen on Cmin, multivariate analysis ([1]; 2.5 mg b.i.d. vs. 5 mg b.i.d.): +54.8% ^e [6.65; 124.6]
Effect of dose regimen on Cmin, univariate analysis ([1]; 2.5 mg b.i.d. vs. 5 mg b.i.d.): +45.6% ^e [4.7; 102.6]
Effect of dose regimen on Cmax, multivariate analysis [1, 13]: +64.8%
Effect of dose regimen on Cmax, univariate analysis [1, 13]: 44.9%
Effect of dose regimen on Cmin, multivariate analysis [1, 13]: +54.8%
Effect of dose regimen on Cmin, univariate analysis [1, 13]: 45.6%
Effect of CYP3A4/5 modulator on Cmin, univariate analysis [1, 5]: +20.8% [−9.8; 61.7]
Effect of amiodarone on Cmax, multivariate analysis ([1]; amiodarone intake): +79.3% [5.5; 204.7]
Effect of amiodarone on Cmax, univariate analysis ([1]; amiodarone intake): +43.5% [7.9; 90.9]
Effect of amiodarone on Cmin, univariate analysis ([1]; amiodarone intake): +14.4% [−18.5; 60.5]
Effect of amiodarone on Cmax, univariate analysis ([1]; amiodarone intake, listed as apixaban): +43.5%
Effect of female gender on Cmax, multivariate analysis ([1]; female gender): +28.7% [−4.5; 73.4]
Effect of female gender on Cmax, univariate analysis ([1]; female gender): +44.0% [7.4; 93.1]
Effect of female gender on Cmin, univariate analysis ([1]; female gender): +15.7% [−14.9; 57.1]
Effect of female gender on Cmax, univariate analysis ([1]; female gender, listed as apixaban): +44.0%
inter-individual variability of Cmax (coefficient of variation) [1, 7]: 47%
inter-individual variability of Cmin (coefficient of variation) [1, 7]: 68%
Effect of creatinine clearance on Cmax, multivariate analysis [1]: +4.5% ^b [−3.0; 11.4]
Effect of creatinine clearance on Cmax, univariate analysis [1]: +3.3% ^b [−4.28; 10.31]
Effect of creatinine clearance on Cmin, multivariate analysis [1]: +4.5% ^b [−4.9; 13.1]
Effect of creatinine clearance on Cmin, univariate analysis [1]: +4.6% ^b [−4.2; 12.7]
Effect of ABCB1 3435C > T on Cmax, multivariate analysis ([1]; per mutated allele): +10.1% ^d [−8.3; 25.3]
Effect of ABCB1 3435C > T on Cmax, univariate analysis ([1]; per mutated allele): +2.1% ^d [−18.7; 19.3]
Effect of ABCB1 3435C > T on Cmin, univariate analysis ([1]; per mutated allele): +14.8% ^d [−4.1; 30.3]
Effect of ABCB1 3435C > T on Cmin, univariate analysis ([1]; per mutated allele, listed as apixaban): +14.8%
inter-individual variability of Cmax (coefficient of variation) [1, 8]: 46%
inter-individual variability of Cmin (coefficient of variation) [1, 8]: 61%
patients above the 95th percentile of SmPC values at Tmin [1, 9]: 9.7%
patients below the 5th percentile of SmPC values at Tmin [1, 9]: 9.7%
association of ETP with DOAC concentrations ([2]; STG-DrugScreen and STG-ThromboScreen without TM): ETP was associated with apixaban concentrations
Effect of amiodarone on peak height at Tmax, multivariate [2, 10]: −26.0% [−91.8; 564.1]
Effect of amiodarone on peak height at Tmax, univariate [2, 10]: +3.7% [−58.7; 160.1]
Effect of amiodarone on peak height at Tmin, multivariate [2, 10]: −57.47% [−83.2; 7.9]
Effect of amiodarone on peak height at Tmin, univariate [2, 10]: −37.2% [−60.0; −1.5]
Effect of heart failure on peak height at Tmax, multivariate [2, 10]: −9.2% [−62.9; 122.6]
Effect of heart failure on peak height at Tmax, univariate [2, 10]: −26.7% [−66.7; 61.4]
Effect of heart failure on peak height at Tmin, multivariate [2, 10]: +0.84% [−30.8; 46.9]
Effect of amiodarone on peak height at Tmin, univariate ([2]; STG-ThromboScreen without thrombomodulin, listed as apixaban): −37.2%
Effect of plasma concentrations on peak height at Tmax, multivariate [2, 11]: +86.8% ^a [−0.48; 250.5]
Effect of plasma concentrations on peak height at Tmin, multivariate [2, 11]: +32.7% ^a [8.28; 62.59]
Effect of plasma concentrations on peak height at Tmin, univariate [2, 11]: 37.1% ^a 13.1; 66.2]
Effect of creatinine clearance on peak height at Tmax, multivariate [2, 12]: +2.4% ^b [−17.9; 27.8]
Effect of creatinine clearance on peak height at Tmax, univariate [2, 12]: +0.42% ^b [4.70; 36.9]
Effect of creatinine clearance on peak height at Tmin, univariate [2, 12]: 1.7% ^b [−10.7; 15.8]
death rate [3]: 18.9%
thromboembolic event rate [3]: 3.6%
median Cmax ([4]; ARISTOTLE patients (median age 70 years) receiving 2.5 mg b.i.d.): 123 ng/mL
inter-individual variability of concentrations ([4]; SmPC, ARISTOTLE data set, mean age 70 years): around 30%
